{"source": "ChEMBL document CHEMBL4376814", "about": "“Novel cyclin-dependent kinase 9 (CDK9) inhibitor with suppression of cancer stemness activity against non-small-cell lung cancer” (Eur J Med Chem, 2019)", "key": {"[1]": {"biological_target": "Serine/threonine-protein kinase ULK1 (Homo sapiens) (UniProt O75385)", "assay": "Inhibition of human ULK1 (1 to 314 residues) at 1 uM using casein as substrate measured after 40 mins in presence of [gamma33P]ATP by scintillation counting method relative to control"}, "[2]": {"system": "PI3-kinase p110-alpha/p85-alpha (Homo sapiens), P27986+P42336 [H1047R]", "assay": "Inhibition of recombinant full-length human PI3K p110alpha/p85alpha H1047R mutant at 1 uM using phosphatidylinositol-4, 5-bisphosphate as substrate measured after 40 mins by fluorescence assay relative to control"}, "MCF7": {"system": "MCF7", "assay": "Antiproliferative activity against human MCF7 cells assessed as inhibition of cell viability after 72 hrs by CCK-8 assay", "assay_type": "functional, cell-based", "conditions": "MCF7, 72 h", "method_in_brief": "(§1)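 Cells kept at 37 °C, 5% CO2 in DMEM or RPMI-1640 with 10% FBS and 1% penicillin/streptomycin, then seeded at 3000 cells/well (adherent) or 10,000 cells/well (suspension). Exposed to a range of concentrations for 72 h. CCK-8 added for 1-4 h before reading A450. […] Three independent experiments.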"}, "[3]": {"biological_target": "Serine/threonine-protein kinase 35 (Homo sapiens) (UniProt Q8TDR2)", "assay": "Inhibition of full length recombinant human CLIK1 at 1 uM using RSRSRSRSRSRSRSR as substrate measured after 40 mins in presence of [gamma33P]ATP by scintillation counting method relative to control"}, "[4]": {"system": "Tyrosine-protein kinase ABL1 (Homo sapiens), P00519 [H396P]", "assay": "Inhibition of recombinant human ABL H396P mutant (27 to end residues) at 1 uM using EAIYAAPFAKKK as substrate measured after 40 mins in presence of [gamma33P]ATP by scintillation counting method relative to control"}, "[5]": {"biological_target": "Mitogen-activated protein kinase 11 (Homo sapiens) (UniProt Q15759)", "sequence (Q15759 whole entry)": "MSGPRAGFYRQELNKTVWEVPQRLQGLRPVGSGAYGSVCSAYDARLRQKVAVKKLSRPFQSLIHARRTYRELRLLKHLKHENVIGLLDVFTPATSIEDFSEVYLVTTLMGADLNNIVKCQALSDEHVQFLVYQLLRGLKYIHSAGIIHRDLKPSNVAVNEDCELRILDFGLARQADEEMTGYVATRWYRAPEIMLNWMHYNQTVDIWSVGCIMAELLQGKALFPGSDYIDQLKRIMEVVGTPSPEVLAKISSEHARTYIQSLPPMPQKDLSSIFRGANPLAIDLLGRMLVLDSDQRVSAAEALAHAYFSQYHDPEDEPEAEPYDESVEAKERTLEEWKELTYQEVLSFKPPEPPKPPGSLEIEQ", "assay": "Inhibition of recombinant full-length human SAPK2b at 1 uM using myelin basic protein as substrate measured after 40 mins in presence of [gamma33P]ATP by scintillation counting method relative to control"}, "[6]": {"biological_target": "Serine/threonine-protein kinase DCLK3 (Homo sapiens) (UniProt Q9C098)", "sequence (Q9C098 whole entry)": "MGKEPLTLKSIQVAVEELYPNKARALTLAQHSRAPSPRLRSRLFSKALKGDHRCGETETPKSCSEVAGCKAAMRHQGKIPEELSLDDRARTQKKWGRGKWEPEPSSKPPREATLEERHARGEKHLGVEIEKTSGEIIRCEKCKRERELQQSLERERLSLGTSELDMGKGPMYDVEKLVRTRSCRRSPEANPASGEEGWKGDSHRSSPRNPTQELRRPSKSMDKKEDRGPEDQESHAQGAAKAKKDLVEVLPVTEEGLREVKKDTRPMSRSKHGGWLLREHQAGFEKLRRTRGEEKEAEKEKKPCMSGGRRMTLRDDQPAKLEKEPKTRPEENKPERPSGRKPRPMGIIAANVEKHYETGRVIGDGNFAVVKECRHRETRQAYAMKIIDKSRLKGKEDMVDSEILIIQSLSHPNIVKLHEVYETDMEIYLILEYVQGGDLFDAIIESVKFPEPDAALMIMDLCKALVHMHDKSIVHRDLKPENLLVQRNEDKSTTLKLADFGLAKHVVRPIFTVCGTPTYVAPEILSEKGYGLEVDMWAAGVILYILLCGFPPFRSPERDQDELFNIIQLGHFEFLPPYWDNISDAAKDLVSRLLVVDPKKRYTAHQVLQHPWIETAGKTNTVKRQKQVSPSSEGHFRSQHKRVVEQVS", "assay": "Inhibition of recombinant human DCAMKL3 (345 to end residues) at 1 uM using KKLNRTLSFAEPG as substrate measured after 40 mins in presence of [gamma33P]ATP by scintillation counting method relative to control"}, "[7]": {"biological_target": "SRSF protein kinase 3 (Homo sapiens) (UniProt Q9UPE1)", "sequence (Q9UPE1 whole entry)": "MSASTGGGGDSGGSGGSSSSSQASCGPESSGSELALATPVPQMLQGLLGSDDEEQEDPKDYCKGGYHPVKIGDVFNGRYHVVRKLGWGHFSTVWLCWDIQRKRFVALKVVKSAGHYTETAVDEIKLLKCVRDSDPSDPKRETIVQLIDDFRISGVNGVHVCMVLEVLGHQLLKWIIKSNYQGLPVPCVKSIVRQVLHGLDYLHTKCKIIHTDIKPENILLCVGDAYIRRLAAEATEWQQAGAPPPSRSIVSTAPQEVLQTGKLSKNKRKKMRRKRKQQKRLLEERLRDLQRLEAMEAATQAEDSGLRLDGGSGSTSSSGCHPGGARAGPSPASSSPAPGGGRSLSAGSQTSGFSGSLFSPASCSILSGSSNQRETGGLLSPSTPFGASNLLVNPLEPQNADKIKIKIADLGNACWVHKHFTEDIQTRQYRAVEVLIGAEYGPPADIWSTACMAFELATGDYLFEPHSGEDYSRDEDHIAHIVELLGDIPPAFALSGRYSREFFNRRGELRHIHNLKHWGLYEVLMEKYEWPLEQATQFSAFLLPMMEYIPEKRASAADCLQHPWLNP", "assay": "Inhibition of recombinant full-length human MSSK1 at 1 uM using ERMRPRKRQGSVRRRV as substrate measured after 40 mins in presence of [gamma33P]ATP by scintillation counting method relative to control"}, "[8]": {"biological_target": "Insulin-like growth factor 1 receptor (Homo sapiens) (UniProt P08069)", "assay": "Inhibition of recombinant human activated IGF1R (959 to end residues) at 1 uM using KKKSPGEYVNIEFG as substrate measured after 40 mins in presence of [gamma33P]ATP by scintillation counting method relative to control"}, "Homo sapiens": {"organism": "Homo sapiens", "assay": "Inhibition of recombinant full-length human AURKA I31F mutant at 1 uM using LRRASLG as substrate measured after 40 mins in presence of [gamma33P]ATP by scintillation counting method relative to control"}, "[9]": {"biological_target": "Serine/threonine-protein kinase DCLK2 (Homo sapiens) (UniProt Q8N568)", "sequence (Q8N568 whole entry)": "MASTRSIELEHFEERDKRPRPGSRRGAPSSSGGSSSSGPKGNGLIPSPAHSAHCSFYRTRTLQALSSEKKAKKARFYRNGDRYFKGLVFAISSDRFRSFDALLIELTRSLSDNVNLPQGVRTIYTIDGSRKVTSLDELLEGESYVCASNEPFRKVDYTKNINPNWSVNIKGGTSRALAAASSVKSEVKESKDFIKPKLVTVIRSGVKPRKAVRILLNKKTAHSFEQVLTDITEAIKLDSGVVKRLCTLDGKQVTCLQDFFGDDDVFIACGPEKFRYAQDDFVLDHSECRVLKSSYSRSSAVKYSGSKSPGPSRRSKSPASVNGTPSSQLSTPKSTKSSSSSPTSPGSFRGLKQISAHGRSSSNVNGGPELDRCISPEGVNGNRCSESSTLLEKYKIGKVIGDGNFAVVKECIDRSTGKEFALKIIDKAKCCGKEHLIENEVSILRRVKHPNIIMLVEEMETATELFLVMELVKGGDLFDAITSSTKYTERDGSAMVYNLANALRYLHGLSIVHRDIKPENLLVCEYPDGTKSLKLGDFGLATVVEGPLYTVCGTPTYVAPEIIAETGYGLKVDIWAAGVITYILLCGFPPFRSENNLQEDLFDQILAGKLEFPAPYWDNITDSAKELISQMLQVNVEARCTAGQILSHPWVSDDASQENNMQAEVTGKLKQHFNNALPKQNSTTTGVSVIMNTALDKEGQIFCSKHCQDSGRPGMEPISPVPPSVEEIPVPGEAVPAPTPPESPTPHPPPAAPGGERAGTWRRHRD", "assay": "Inhibition of recombinant human DCAMKL2 (376 to end residues) at 1 uM using KKLNRTLSFAEPG as substrate measured after 40 mins in presence of [gamma33P]ATP by scintillation counting method relative to control", "method_in_brief": "(§2)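 Single-point inhibition at 1 µM was measured in the Eurofins KinaseProfiler panel. Values are the mean of two independent experiments.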"}, "[10]": {"biological_target": "Dual specificity mitogen-activated protein kinase kinase 2 (Homo sapiens) (UniProt P36507)", "assay": "Inhibition of recombinant full-length human MEK2 at 1 uM using unactive […] as substrate measured after 40 mins in presence of [gamma33P]ATP by scintillation counting method relative to control"}, "[11]": {"biological_target": "CDK9/cyclin T1 (Homo sapiens) (UniProt O60563+P50750)", "conditions": "1 uM"}, "[12]": {"biological_target": "Eukaryotic translation initiation factor 2-alpha kinase 1 (Homo sapiens) (UniProt Q9BQI3)", "sequence (Q9BQI3 whole entry)": "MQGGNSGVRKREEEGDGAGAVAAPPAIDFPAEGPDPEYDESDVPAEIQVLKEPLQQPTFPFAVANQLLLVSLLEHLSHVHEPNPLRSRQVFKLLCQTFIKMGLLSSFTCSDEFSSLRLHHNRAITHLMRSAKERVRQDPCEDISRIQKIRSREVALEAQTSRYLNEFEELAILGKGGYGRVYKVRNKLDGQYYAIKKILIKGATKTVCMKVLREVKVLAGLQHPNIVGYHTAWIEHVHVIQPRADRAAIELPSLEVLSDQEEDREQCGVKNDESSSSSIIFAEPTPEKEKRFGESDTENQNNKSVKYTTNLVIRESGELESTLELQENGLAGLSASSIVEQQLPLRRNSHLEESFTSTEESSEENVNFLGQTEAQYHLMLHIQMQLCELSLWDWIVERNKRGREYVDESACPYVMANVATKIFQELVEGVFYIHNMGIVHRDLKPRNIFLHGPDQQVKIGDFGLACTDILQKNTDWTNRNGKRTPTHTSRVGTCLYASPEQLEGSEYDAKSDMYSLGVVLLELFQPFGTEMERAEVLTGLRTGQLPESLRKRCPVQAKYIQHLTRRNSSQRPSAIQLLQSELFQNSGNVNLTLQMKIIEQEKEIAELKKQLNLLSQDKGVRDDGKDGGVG", "assay": "Inhibition of recombinant human HRI (140 to end residues) at 1 uM using RSRSRSRSRSRSRSR as substrate measured after 120 mins in presence of [gamma33P]ATP by scintillation counting method relative to control"}, "[13]": {"biological_target": "Protein kinase C alpha type (Homo sapiens) (UniProt P17252)", "assay": "Inhibition of recombinant full-length human PKCalpha at 1 uM using histone H1 as substrate measured after 40 mins in presence of [gamma33P]ATP by scintillation counting method relative to control"}, "[14]": {"biological_target": "Mitogen-activated protein kinase kinase kinase kinase 3 (Homo sapiens) (UniProt Q8IVH8)", "sequence (Q8IVH8 whole entry, the tested form may be a part)": "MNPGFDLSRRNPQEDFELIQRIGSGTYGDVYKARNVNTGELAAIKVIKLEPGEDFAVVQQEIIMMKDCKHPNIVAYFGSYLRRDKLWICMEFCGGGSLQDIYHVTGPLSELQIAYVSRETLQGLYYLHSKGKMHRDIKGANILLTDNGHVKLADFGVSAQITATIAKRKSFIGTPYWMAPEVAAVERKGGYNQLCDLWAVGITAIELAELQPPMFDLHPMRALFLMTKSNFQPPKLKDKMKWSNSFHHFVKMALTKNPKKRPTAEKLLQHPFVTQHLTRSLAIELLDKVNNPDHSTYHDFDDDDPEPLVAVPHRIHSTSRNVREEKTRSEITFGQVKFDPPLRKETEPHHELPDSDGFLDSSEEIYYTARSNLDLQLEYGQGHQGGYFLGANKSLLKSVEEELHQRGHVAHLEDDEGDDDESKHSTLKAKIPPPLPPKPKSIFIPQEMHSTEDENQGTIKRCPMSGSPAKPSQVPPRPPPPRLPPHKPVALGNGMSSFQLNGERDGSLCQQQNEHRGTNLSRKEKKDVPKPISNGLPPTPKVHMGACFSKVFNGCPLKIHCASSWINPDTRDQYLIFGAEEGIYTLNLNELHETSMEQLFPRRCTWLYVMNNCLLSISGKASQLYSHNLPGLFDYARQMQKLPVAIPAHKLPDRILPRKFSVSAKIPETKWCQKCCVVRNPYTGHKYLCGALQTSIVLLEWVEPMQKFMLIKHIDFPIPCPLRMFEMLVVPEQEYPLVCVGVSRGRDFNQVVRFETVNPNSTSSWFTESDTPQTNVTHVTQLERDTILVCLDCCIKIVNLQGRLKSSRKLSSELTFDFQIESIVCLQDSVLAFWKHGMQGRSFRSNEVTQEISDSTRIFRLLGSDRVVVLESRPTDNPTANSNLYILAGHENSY", "assay": "Inhibition of recombinant human MAP4K3 (1 to 291 residues) at 1 uM using RLGRDKYKTLRQIRQ as substrate measured after 40 mins in presence of [gamma33P]ATP by scintillation counting method relative to control"}, "NCI-H1299": {"system": "NCI-H1299", "assay": "Inhibition of tumorsphere formation in human H1299 cells assessed as reduction in side population ratio by PI/Hoechst 33342 staining based flow cytometry", "assay_type": "functional, cell-based"}, "[15]": {"biological_target": "CDK3/Cyclin E (Homo sapiens) (UniProt P24864+Q00526)", "sequence (P24864 whole entry, looked up)": "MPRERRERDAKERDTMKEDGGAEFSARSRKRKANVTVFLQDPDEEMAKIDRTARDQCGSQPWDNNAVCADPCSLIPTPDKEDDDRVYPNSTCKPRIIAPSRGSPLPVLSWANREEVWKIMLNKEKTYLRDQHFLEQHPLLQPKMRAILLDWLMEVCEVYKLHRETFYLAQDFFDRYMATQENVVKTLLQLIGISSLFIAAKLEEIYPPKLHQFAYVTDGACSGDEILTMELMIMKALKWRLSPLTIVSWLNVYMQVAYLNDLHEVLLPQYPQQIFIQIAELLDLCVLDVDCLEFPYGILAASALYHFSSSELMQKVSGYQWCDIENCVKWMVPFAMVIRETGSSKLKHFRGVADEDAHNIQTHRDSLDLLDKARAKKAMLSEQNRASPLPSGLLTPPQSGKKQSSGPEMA", "sequence (Q00526 whole entry, looked up)": "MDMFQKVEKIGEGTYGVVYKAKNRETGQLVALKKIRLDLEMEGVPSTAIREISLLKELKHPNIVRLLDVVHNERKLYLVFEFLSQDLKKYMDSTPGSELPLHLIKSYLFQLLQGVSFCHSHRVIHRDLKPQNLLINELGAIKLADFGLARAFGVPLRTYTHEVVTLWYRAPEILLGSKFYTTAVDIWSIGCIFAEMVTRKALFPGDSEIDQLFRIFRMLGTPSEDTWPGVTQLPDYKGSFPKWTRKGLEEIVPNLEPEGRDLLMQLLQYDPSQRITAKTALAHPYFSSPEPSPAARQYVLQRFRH", "assay": "Inhibition of recombinant full-length human CDK3/cyclinE at 1 uM using Histone H1 as substrate measured after 40 mins in presence of [gamma33P]ATP by scintillation counting method relative to control", "assay_type": "protein-complex assay"}, "Jurkat": {"system": "Jurkat", "assay": "Antiproliferative activity against human Jurkat cells assessed as inhibition of cell viability after 72 hrs by CCK-8 assay", "assay_type": "functional, cell-based", "method_in_brief": "as §1"}, "[16]": {"biological_target": "cAMP-dependent protein kinase catalytic subunit alpha (Homo sapiens) (UniProt P17612)", "assay": "Inhibition of recombinant full-length human PKA at 1 uM using Kemptide as substrate measured after 40 mins in presence of [gamma33P]ATP by scintillation counting method relative to control", "method_in_brief": "as §2"}, "[17]": {"biological_target": "Serine/threonine-protein kinase 32B (Homo sapiens) (UniProt Q9NY57)", "sequence (Q9NY57 whole entry)": "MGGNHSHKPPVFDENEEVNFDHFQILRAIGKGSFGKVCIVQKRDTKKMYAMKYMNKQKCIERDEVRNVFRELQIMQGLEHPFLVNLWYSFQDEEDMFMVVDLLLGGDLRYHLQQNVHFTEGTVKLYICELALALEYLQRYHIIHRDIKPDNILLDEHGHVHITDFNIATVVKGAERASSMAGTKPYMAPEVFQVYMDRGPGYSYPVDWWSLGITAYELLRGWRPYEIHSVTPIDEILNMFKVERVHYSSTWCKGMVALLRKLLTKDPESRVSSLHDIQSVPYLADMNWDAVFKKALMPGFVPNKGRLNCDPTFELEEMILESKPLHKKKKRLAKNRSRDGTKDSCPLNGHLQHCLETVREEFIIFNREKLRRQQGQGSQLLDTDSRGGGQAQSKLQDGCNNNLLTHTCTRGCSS", "assay": "Inhibition of recombinant full-length human STK32B at 1 uM using casein as substrate measured after 120 mins in presence of [gamma33P]ATP by scintillation counting method relative to control"}, "[18]": {"biological_target": "Myosin light chain kinase, smooth muscle (Homo sapiens) (UniProt Q15746)", "assay": "Inhibition of recombinant human MLCK (1425 to 1771 residues) at 1 uM using calmodulin as substrate measured after 40 mins in presence of [gamma33P]ATP by scintillation counting method relative to control"}, "[19]": {"biological_target": "Transient receptor potential cation channel subfamily M member 7 (Homo sapiens) (UniProt Q96QT4)", "assay": "Inhibition of recombinant human CHAK1 (1180 to end residues) at 1 uM using myelin basic protein as substrate measured after 40 mins in presence of [gamma33P]ATP by scintillation counting method relative to control"}}}
{"compound": "CN(C)C(=O)c1cc2cnc(Nc3ccc(NC(=O)CCCCCCCN=C=S)cc3)nc2n1C1CCCC1", "values": [{"measurement": "inhibition", "setting": "[1]", "result": -3, "unit": "%"}, {"measurement": "inhibition", "setting": "[2]", "result": 2, "unit": "%"}, {"measurement": "IC50", "setting": "MCF7", "result": 1740, "unit": "nM"}, {"measurement": "inhibition", "setting": "[3]", "result": 14, "unit": "%"}, {"measurement": "inhibition", "setting": "[4]", "result": 35, "unit": "%"}, {"measurement": "inhibition", "setting": "[5]", "result": 27, "unit": "%"}, {"measurement": "inhibition", "setting": "[6]", "result": 9, "unit": "%"}, {"measurement": "inhibition", "setting": "[7]", "result": 18, "unit": "%"}, {"measurement": "inhibition", "setting": "[8]", "result": 0, "unit": "%"}, {"measurement": "inhibition", "setting": "Homo sapiens", "result": 95, "unit": "%"}, {"measurement": "inhibition", "setting": "[9]", "result": 1, "unit": "%"}, {"measurement": "inhibition", "setting": "[10]", "result": 8, "unit": "%"}, {"measurement": "inhibition", "setting": "[11]", "result": 98, "unit": "%"}, {"measurement": "inhibition", "setting": "[12]", "result": 30, "unit": "%"}, {"measurement": "inhibition", "setting": "[13]", "result": 68, "unit": "%"}, {"measurement": "inhibition", "setting": "[14]", "result": 95, "unit": "%"}, {"measurement": "inhibition", "setting": "NCI-H1299", "result": "Dose-dependent effect"}, {"measurement": "inhibition", "setting": "[15]", "result": 82, "unit": "%"}, {"measurement": "IC50", "setting": "Jurkat", "result": 3430, "unit": "nM"}, {"measurement": "inhibition", "setting": "[16]", "result": 1, "unit": "%"}, {"measurement": "inhibition", "setting": "[17]", "result": 49, "unit": "%"}, {"measurement": "inhibition", "setting": "[18]", "result": 5, "unit": "%"}, {"measurement": "inhibition", "setting": "[19]", "result": 16, "unit": "%"}]}
